Measured values reported in article PMC12178318 (Cancer, 2025).

Key:
[1] = test system: patients with mycosis fungoides or Sézary syndrome; conditions: cited from earlier work
[2] = test system: patients with advanced solid tumors; assay: Phase 1 safety and tolerability; assay type: in vivo, human; conditions: any cycle, N = 36
Procedure, shortened: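 Adults (≥18 y) with locally advanced or metastatic solid tumours who had failed available therapy. They took oral test compound at 0.3–100 mg once daily alone for 28 days (cycle 0), then with IV anti-CCR4 antibody 1 mg/kg weekly (cycle 1) and every 2 weeks thereafter. AEs were coded by MedDRA 19.0 and graded by CTCAE 4.03, with relatedness judged by investigators. The DLT window was 56 days. Patients receiving any dose were counted as frequency and percentage.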

[3] = 184 mogamulizumab-treated patients, MAVORIC

## mogamulizumab: recombinant, humanized monoclonal antibody of immunoglobulin G1-κ targeting CCR4
[1]; [3]
  IRRs, patients: 33%
  drug eruptions, patients: 24%
[1]; post hoc analysis of MAVORIC
  long-term responders who experienced drug eruptions: 60%
[2]
  IRRs related (TRAE) to the named drug, patients: 39%
  drug eruption related (TRAE) to the named drug, patients: 50%
  nausea related (TRAE) to the named drug, patients: 14%
